{"data": "Experimental data of several laboratories", "target": "Muscle, skeletal receptor tyrosine-protein kinase (MUSK, Homo sapiens, UniProt O15146)", "One construct used (O15146 24-869)": "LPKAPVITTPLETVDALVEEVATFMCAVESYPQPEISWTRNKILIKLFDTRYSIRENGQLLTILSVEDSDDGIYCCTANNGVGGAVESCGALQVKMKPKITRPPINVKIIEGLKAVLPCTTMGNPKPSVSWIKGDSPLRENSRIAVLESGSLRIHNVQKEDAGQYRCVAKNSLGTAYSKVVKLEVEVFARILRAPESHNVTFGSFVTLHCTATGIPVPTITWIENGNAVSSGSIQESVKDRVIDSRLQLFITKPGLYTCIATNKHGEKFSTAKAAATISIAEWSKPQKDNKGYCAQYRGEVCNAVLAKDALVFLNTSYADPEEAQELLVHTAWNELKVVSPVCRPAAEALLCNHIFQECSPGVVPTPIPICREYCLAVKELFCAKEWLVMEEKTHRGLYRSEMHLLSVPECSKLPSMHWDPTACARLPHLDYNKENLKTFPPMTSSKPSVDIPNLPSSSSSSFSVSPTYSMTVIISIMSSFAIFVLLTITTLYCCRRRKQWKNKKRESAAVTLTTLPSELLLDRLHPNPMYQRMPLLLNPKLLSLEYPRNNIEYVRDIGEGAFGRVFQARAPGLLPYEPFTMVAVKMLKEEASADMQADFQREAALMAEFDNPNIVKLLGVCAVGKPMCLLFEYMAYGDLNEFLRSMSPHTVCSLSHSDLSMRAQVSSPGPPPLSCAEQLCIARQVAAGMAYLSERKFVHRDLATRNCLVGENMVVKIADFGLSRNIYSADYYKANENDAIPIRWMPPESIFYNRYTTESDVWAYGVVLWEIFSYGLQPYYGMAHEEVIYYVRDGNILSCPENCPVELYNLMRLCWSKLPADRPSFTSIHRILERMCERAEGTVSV"}
{"SMILES": "CCCCC(=O)Nc1ccc(-c2ccc3ncn(CCC)c(=O)c3c2)cn1", "observed": "binding", "technique": "competition with immobilised ligand", "tested at": "0.5 µM", "quantity": "remaining binding", "result": "93%"}
{"SMILES": "C1=C/COCc2cc(ccc2OCCN2CCCC2)Nc2nccc(n2)-c2cccc(c2)COC/1", "observed": "binding", "tested at": "0.1 µM", "quantity": "remaining binding", "result": "89%"}
{"SMILES": "CO[C@@H]1[C@H](N(C)C(=O)c2ccccc2)C[C@H]2O[C@]1(C)n1c3ccccc3c3c4c(c5c6ccccc6n2c5c31)C(=O)NC4", "observed": "enzyme activity", "mode": "inhibitor", "tested at": "1 µM", "quantity": "inhibition", "result": "0%"}
{"SMILES": "C#Cc1cc(-c2cc(Nc3nc(N[C@@H](C)c4ccc(F)cn4)ncc3Cl)n[nH]2)ccc1C=O", "observed": "enzyme activity", "mode": "inhibitor", "tested at": "0.2 µM", "quantity": "inhibition", "result": "100%"}
{"SMILES": "CN1CCN(C(=O)c2ccc(NC(=O)Nc3ccc(N(C)c4ccnc(Nc5ccc(CS(C)(=O)=O)cc5)n4)cc3)cc2)CC1", "observed": "binding", "technique": "competition with immobilised ligand", "tested at": "1 µM", "quantity": "remaining binding", "result": "11%"}
{"SMILES": "CC(C)S(=O)(=O)c1ccc2nccc(Nc3ccc4sc(C5CCCC5)nc4c3)c2c1", "observed": "enzyme activity", "mode": "inhibitor", "tested at": "1 µM", "quantity": "activity vs control", "result": "101%"}
{"SMILES": "C=CC(=O)N1CCC([C@@H]2CCNc3c(C(N)=O)c(-c4ccc(Oc5ccccc5)cc4)nn32)CC1", "observed": "enzyme activity", "mode": "inhibitor", "tested at": "1 µM", "quantity": "inhibition", "result": "16%"}
{"SMILES": "Cc1ccc(NC(=O)c2ccnc(C(F)(F)F)c2)cc1-c1cc(OCCO)nc(N2CCOCC2)c1", "observed": "binding", "technique": "competition with immobilised ligand", "tested at": "1 µM", "quantity": "remaining binding", "result": "91%"}
